Assay outcomes from PubChem BioAssay.
Bfl-1 A1 inh: inhibitors of the anti-apoptotic protein A1, read as caspase activation. MEF A1-2A-BIM cells, Caspase-Glo 3/7 luminescence, 3 h; percent of clofoctol response, vehicle zero. caspase activation, % (no concentration beside the values). 0.066% of 330,000 active. AID 2462;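 active = over half of replicate activation scores above 10%, or exactly half above 10 with the replicate mean above 10; inconclusive = replicate mean below 10 yet half the replicates above 10; inactive = over half of replicates below 10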
MC4R antagonist: human MC4R antagonism in cAMP assay | 0.48% of 360,000 active | inhibition, % at 6.5 µM | P32245 | MC4R-expressing cells, MTII-stimulated cAMP, LANCE TR-FRET;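 active = inhibition above its plate's cutoff, the mean of tested wells on that plate plus 3 SD, cut at about 29% in these data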
Target sequence (P32245 whole entry, looked up): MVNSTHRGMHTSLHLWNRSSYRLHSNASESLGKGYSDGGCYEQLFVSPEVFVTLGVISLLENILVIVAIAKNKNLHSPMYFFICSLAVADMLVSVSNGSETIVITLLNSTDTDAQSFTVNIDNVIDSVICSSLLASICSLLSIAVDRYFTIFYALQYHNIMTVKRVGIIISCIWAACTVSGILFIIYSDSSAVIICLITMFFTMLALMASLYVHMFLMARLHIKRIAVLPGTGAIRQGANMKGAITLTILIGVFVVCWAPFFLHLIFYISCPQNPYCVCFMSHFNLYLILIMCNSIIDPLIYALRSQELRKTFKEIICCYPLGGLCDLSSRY
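Assay system: human MC4R-expressing U2OS cells; reagent: Melanotan II stimulation of cells; dosing: 6.5 µM single dose; timing: compound 30 min, challenge 1 h, detection 1 h; signal: TR-FRET cAMP assay; replicates: one well per compound, no replicates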
NLRP3 yeast inh: blocks the NALP3 inflammasome reconstituted in yeast; Yeast reconstituted NLRP3/ASC/caspase-1, beta-gal luminescence, 24 h; inhibition, % at 10 µM; 0.39% of 330,000 active; AID 2825;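 active = inhibition of 50% or more; inactive = inhibition below 50%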
NALP1 yeast inh: inhibitors of NALP1 inflammasome in yeast. inhibition, % at 10 µM. 0.61% of 280,000 active. S. cerevisiae NALP1/ASC/caspase-1 growth, X-gal OD620, 72 h; in the data active = inhibition mostly above about 24%, no sharp cut-off; inactive = mostly below about 32%
Tb MetRS inh: blocks T. brucei methionyl-tRNA synthetase activity. purified T. brucei MetRS, ATP depletion, Kinase-Glo luminescence. inhibition, % at 11.9 µM. 0.4% of 360,000 active;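 active = inhibition above a per-plate cutoff of the control wells' mean inhibition plus 3 SD, cut at about 5.5% in these data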
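Material: T. brucei methionyl-tRNA synthetase, purified; reagent: substrates ATP, L-methionine and bulk Escherichia coli tRNA; dosing: 11.9 µM single point; timing: 15 min plus 2 h at 25 °C; detection: luminescence of leftover ATP; evaluation: % inhibition; control set: DMSO-only wells as low control; replicates: singlicate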
MC4R barr agon: human MC4R agonism via beta-arrestin; P32245; U2OS MC4R beta-arrestin complementation, luminescence; percent of melanotan II response, DMSO zero; activation, % at 8.9 µM; 0.98% of 360,000 active; AID 540308;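 active = activation above a per-plate cutoff, the mean activation of sample wells on that plate plus 3 SD, cut at about 8% in these data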
A number is an active result; - = inactive; ? = inconclusive; . = not tested or not shown. The list is not random: actives were taken first. Their share in the collection is about 2.5%.

SMILES | Bfl-1 A1 inh | MC4R antagonist | NLRP3 yeast inh | NALP1 yeast inh | Tb MetRS inh | MC4R barr agon
O=C(O)c1ccccc1SC1CC(=O)N(c2ccccc2)C1=O (centres undefined) | - | - | - | 56.9 | - | -
O=C(c1cc2ccccc2o1)N1CCN(C/C=C/c2ccccc2)CC1 | - | - | - | 44 | - | -
O=C(CNC(=O)c1cccs1)N/N=C/c1ccco1 | - | - | - | 29.2 | - | -
COc1ccc(CCN2CC(C(=O)NCc3ccon3)CCC2=O)cc1 (centres undefined) | . | - | . | . | - | -
C=CCN1CCN(C(=O)c2cc3c(s2)CCCC3)CC1 | - | - | - | - | - | -
Cc1nc(N/N=C/c2ccc(Br)cc2)cc(N2CCOCC2)n1 | - | - | - | - | - | 8.3
Cc1ccc2nc(N(CCCN(C)C)C(=O)CCc3ccccc3)sc2c1 | - | - | . | 48 | - | -
Cc1ccc(-c2nnn(CC(=O)Nc3nnc(C(C)C)s3)n2)cc1 | - | - | - | 37 | - | -
c1nc(CCO[C@H]2CCCCO2)cc2cc3c(cc12)OCO3 | - | - | - | . | - | -
COc1ccc(NC(=O)COc2nsnc2N2CCCCC2)cc1 | - | - | - | - | - | -
CCNC(=O)Nc1cc(S(=O)(=O)N2CCOCC2)ccc1N1CCCCC1 | . | - | . | . | - | -
COc1cc(C2CC(c3cccs3)=NN2C(=O)CCl)ccc1OC(F)F (centres undefined) | ? | - | - | - | - | 22
Cc1cc(NC(=O)CSc2nc(C(C)C)nc3sc4c(c23)CCCC4)no1 | - | - | - | - | - | 8.5
O=C(N/N=C/c1ccc(Cl)cc1)C(=O)N1CCCCCC1 | - | - | - | 24.7 | - | -
Cc1ccc(S(=O)(=O)N(C(=O)c2ccncc2)c2ccc(OC(=O)c3ccncc3)c3ccccc23)cc1 | - | - | - | 48 | - | -
Clc1ccc(-c2nnc3n2CCCCC3)cc1 | - | - | - | - | - | -
COc1ccc(NCc2ccc([N+](=O)[O-])s2)cc1 | - | - | - | 62 | - | -
O=C(CSc1nc2cc(Cl)ccc2s1)NCc1ccc2c(c1)OCO2 | - | - | - | - | - | 9.5
O=C1Nc2ccccc2-c2nnnn2C1N1CCCC1 (centres undefined) | . | . | . | . | - | .
O=C1NC[C@@H](Cc2ccc(O)cc2)N(CCCCC2CCCCC2)C1=O | . | . | . | . | - | .
Nc1ccc(C(=O)c2cccs2)cc1 | - | - | - | 48 | - | -
COc1ccc(C(=O)NC(C)c2cnn(-c3ccccn3)c2C)o1 (centres undefined) | - | - | - | - | - | -
OC(CNCCc1ccccc1)COc1ccc(OCC(O)CNCCc2ccccc2)cc1 (centres undefined) | - | - | - | - | - | -
C(=N\Nc1nncc2ccccc12)/c1ccccn1 | - | - | - | 37.1 | - | -
C=CCOc1ccccc1CN1CCCN(C)CC1 | - | - | - | - | - | -
SMILES | Bfl-1 A1 inh | MC4R antagonist | NLRP3 yeast inh | NALP1 yeast inh | Tb MetRS inh | MC4R barr agon
Cn1cc(CN2CCN(c3ccccc3)CC2)c2ccccc21 | - | - | - | 26.4 | - | -
COC(=O)c1ccc(OC(=O)CS(=O)c2ccccc2[N+](=O)[O-])cc1 (centres undefined) | - | - | - | - | - | -
N#CCSc1nnc(-c2c[nH]c3ccccc23)o1 | - | - | - | - | - | -
CCCCN1CCCCC1(C)C(=O)NCc1cccc(OC)c1 (centres undefined) | . | - | . | . | - | -
COc1ccc(OC)c(C(=O)Cn2nnc(-c3ccc(N4CCOCC4)cc3)n2)c1 | - | - | - | . | - | 9.3
CCN1C(=O)c2ccc(C(=O)NCc3ccco3)cc2C1=O | - | - | - | 30.8 | - | -
Cc1ccc(NC(=O)C(=O)NCC2CCCO2)cc1 (centres undefined) | - | - | - | - | - | -
CC(C)CCNC(=O)CCCOc1ccccc1 | - | - | - | - | - | -
CCC(=O)Nc1ccc(C(=O)CN2C(=O)NC3(CCCCCC3)C2=O)cc1 | - | - | - | . | - | -
Cc1ccc(-c2nnn(CC(=O)N(c3cccc(F)c3)C(C(=O)NC3CCCC3)c3ccncc3)n2)o1 (centres undefined) | - | - | - | 35 | - | -
CC(C)Cc1cc(C(=O)N2CCCC(CO)(Cc3ccc(F)cc3F)C2)n[nH]1 (centres undefined) | - | - | - | - | - | -
COc1ncnc2c1ncn2CCCNCC(c1ccccc1)c1ccccc1 | . | - | . | . | - | -
Cc1cc2cc(CN(Cc3ccco3)C(=S)NCC3CCCO3)c(=O)[nH]c2cc1C (centres undefined) | - | - | - | - | - | -
CNC(=O)c1cc(S(=O)(=O)N2CC(C)OC(C)C2)ccc1N1CCCCC1 (centres undefined) | . | - | - | - | - | -
COc1ccc(-c2cc(C(=O)N/N=C/c3ccc4c(c3)OCO4)c3ccccc3n2)c(OC)c1 | - | - | - | - | - | -
CCOC(=O)C1CCCCN1Cc1cccc(F)c1 (centres undefined) | - | - | - | - | - | -
CCc1cccc2sc(N(CCCN3CCOCC3)C(=O)CS(=O)(=O)c3ccccc3)nc12 | - | - | - | . | - | -
COC(=O)CN1C(=S)N(Cc2ccccc2)C(=O)C1CC(=O)Nc1ccc(Br)cc1 (centres undefined) | - | - | - | - | 64 | -
COc1ccccc1OCC(=O)NCCSCc1ccc(Cl)cc1 | - | - | - | 63.8 | - | -
COC(=O)C1=C(C(=O)OC)SC2(S1)C(C(=O)OC)=C(C(=O)OC)SC1=C2c2cc(C)ccc2NC1(C)C | - | 53 | - | - | - | -
CN(c1ccccc1C(=O)N1CCN(Cc2ccc3c(c2)OCO3)CC1)S(C)(=O)=O | - | - | - | 35.9 | - | -
C[C@@H]1CN([C@@H](C)CO)C(=O)CCCn2nncc2CO[C@@H]1CN(C)S(=O)(=O)c1ccc(C#N)cc1 | . | - | . | . | - | -
COC(=O)C1=C(C)NC(=O)NC1c1ccc(OC(=O)c2ccco2)cc1 (centres undefined) | - | - | - | 18 | - | -
COc1ccc(NCc2ccc([N+](=O)[O-])s2)c(OC)c1 | - | - | . | 52 | - | -
COc1ccccc1-n1ccn(CC(=O)Nc2ccc(C)cc2Cl)c(=O)c1=O | - | - | - | . | - | -
Cc1cc(C)cc(NC(=O)/C(C#N)=C/c2cn(CC(=O)NCc3ccco3)c3ccccc23)c1 | 17 | - | - | - | - | -
CCSc1nnc(-c2c[nH]c3ccccc23)o1 | - | - | - | 37 | - | -
CC(C)[C@H](NC(=O)c1ccc([N+](=O)[O-])cc1Cl)C(=O)N1CCN(C/C=C/c2ccccc2)CC1 | - | - | - | . | - | -
CCC(=O)OCC(=O)c1c(N)n(Cc2ccccc2)c(=O)n(C)c1=O | - | - | - | 32 | - | -
